This note sets out measurements from ChEMBL document CHEMBL1134691, “3-Phenyl-5-acyloxymethyl-2H,5H-furan-2-ones: synthesis and biological activity of a novel group of potential antifungal drugs” (2001).

Converted amounts (≈) assume the structure as drawn.

Assay [1] has as its system Candida albicans. Put plainly: Inhibition of Candida albicans ATCC 90028 for 24 hours in vitro. The assay is classed as functional. The method, boiled down:
(§1)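 NCCLS M27-A broth microdilution in RPMI 1640 with L-glutamine and 0.165 M MOPS, pH 7.0. Isolates kept on Sabouraud dextrose agar. Inoculum 5 × 10^3 cfu/mL final. Compounds were diluted in DMSO (≤2% final) and tested in 2-fold dilutions of 1000–0.24 µmol/L. Incubation at 35 °C, OD540 read at 24 and 48 h. MIC = 80% growth inhibition versus control; assays run twice in duplicate.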

Assay [2] deals with Clavispora lusitaniae. Put plainly: Inhibition of Candida lusitaniae 2446/I growth for 48 hours in vitro. It counts as functional. The procedure, abridged:
as §1

The subject of assay [3] is Lichtheimia corymbifera. Put plainly: In vitro inhibition of Absidia corymbifera 272 growth for 48 hours. It counts as functional. The method, boiled down: (§2)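 Filamentous isolates tested by microdilution per NCCLS M27-A in RPMI 1640 plus L-glutamine, buffered with 0.165 M MOPS to pH 7.0. Final inoculum 5 × 10^3 cfu/mL. Compounds in DMSO (final ≤2%), 2-fold series over 1000–0.24 µmol/L. Plates held at 35 °C and read visually after 24 and 48 h. MIC taken as 80% inhibition of control growth; determined twice in duplicate.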

The subject of assay [4] is Candida parapsilosis. Nature of the assay: Inhibition of Candida parapsilosis ATCC 22019 growth for 24 hours in vitro. The assay is classed as functional. The procedure, abridged:
as §1

For assay [5], the system named is Lichtheimia corymbifera. Nature of the assay: In vitro inhibition of Absidia corymbifera 272 growth for 24 hours. It counts as functional. The procedure, abridged: as §2
Assay [6] concerns Clavispora lusitaniae. Nature of the assay: Inhibition of Candida lusitaniae 2446/I growth for 24 hours in vitro. The assay is classed as functional. The procedure, abridged:
as §1

For assay [7], the system named is Candida albicans. Nature of the assay: Inhibition of Candida albicans ATCC 90028 for 48 hours in vitro. The assay is classed as functional. The method, boiled down: as §1
In assay [8] the test system is Pichia kudriavzevii. Put plainly: Inhibition of Candida krusei ATCC 6258 growth for 48 hours in vitro. The assay is classed as functional. The method, boiled down:
as §1

Assay [9] relates to Aspergillus fumigatus. Nature of the assay: Inhibition of Aspergillus fumigatus 231 growth for 48 hours in vitro. The assay is classed as functional. The method, boiled down:
as §2

In assay [10] the test system is Pichia kudriavzevii. Put plainly: Inhibition of Candida krusei ATCC 6258 growth for 24 hours in vitro. The assay is classed as functional. The method, boiled down:
as §1

Assay [11] deals with Pichia kudriavzevii. Nature of the assay: Inhibition of Candida krusei E28 growth for 24 hours in vitro. It counts as functional. The method, boiled down: as §1
The subject of assay [12] is Candida parapsilosis. Nature of the assay: Inhibition of Candida parapsilosis ATCC 22019 growth for 48 hours in vitro. The assay is classed as functional. The procedure, abridged: as §1
The subject of assay [13] is Candida albicans. Put plainly: Inhibition of Candida albicans ATCC 44859 growth for 48 hours in vitro. The assay is classed as functional. The method, boiled down: as §1
In assay [14] the test system is Pichia kudriavzevii. Put plainly: Inhibition of Candida krusei E28 growth for 48 hours in vitro. It counts as functional. The procedure, abridged: as §1
For assay [15], the system named is Candida albicans. Nature of the assay: Inhibition of Candida albicans ATCC 44859 growth for 24 hours in vitro. The assay is classed as functional. The method, boiled down: as §1
For assay [16], the system named is Candida tropicalis. Put plainly: Inhibition of Candida tropicalis 156 growth for 48 hours in vitro. The assay is classed as functional. The procedure, abridged: as §1
Assay [17] deals with Nakaseomyces glabratus. Put plainly: Inhibition of Candida glabrata 20/I growth for 48 hours in vitro. It counts as functional. The method, boiled down: as §1
Assay [18] concerns Aspergillus fumigatus. Put plainly: Inhibition of Aspergillus fumigatus 231 growth for 24 hours in vitro. The assay is classed as functional. The procedure, abridged: as §2
Assay [19] has as its system Nakaseomyces glabratus. Put plainly: Inhibition of Candida glabrata 20/I growth for 24 hours in vitro. It counts as functional. The method, boiled down: as §1
A short description of assay [20]: Inhibition of Trichophyton mentagrophytes 445 growth for 120 hours in vitro. It counts as functional, Arthroderma benhamiae. The method, boiled down:
(§3)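 Dermatophyte grown in MOPS-buffered (0.165 M, pH 7.0) RPMI 1640 containing L-glutamine, in an M27-A microdilution format. Inoculum 5 × 10^3 cfu/mL final. Compounds from DMSO stocks (≤2% final), 2-fold dilutions 1000–0.24 µmol/L. Incubated at 35 °C, growth judged visually at 72 and 120 h. MIC endpoint is 80% inhibition relative to control; measured twice in duplicate.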

The nature of assay [21]: Inhibition of Trichophyton mentagrophytes 445 growth for 72 hours in vitro. The assay is classed as functional, Arthroderma benhamiae. The procedure, abridged:
as §3

Assay [22] concerns Trichosporon beigelii. Put plainly: Inhibition of Trichosporon beigelli 1188 for 48 hours in vitro. It counts as functional. The method, boiled down: (§4)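 Microdilution following NCCLS M27-A. Medium: RPMI 1640 with L-glutamine, 0.165 M MOPS, pH 7.0. Final inoculum 5 × 10^3 cfu/mL. Compounds dissolved in DMSO, final ≤2%, serially halved from 1000 to 0.24 µmol/L. Incubated at 35 °C and read at 24 and 48 h. MIC defined as 80% inhibition of control growth; run twice in duplicate.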

For assay [23], the system named is Candida tropicalis. Put plainly: Inhibition of Candida tropicalis 156 growth for 24 hours in vitro. The assay is classed as functional. The method, boiled down:
as §1

The test system of assay [24] is Trichosporon beigelii. Put plainly: Inhibition of Trichosporon beigelli 1188 for 24 hours in vitro. It counts as functional. The method, boiled down:
as §4

Setting [25] is: Candida albicans, ATCC 90028, 24 h, read-out: MIC.
Setting [26] is: Clavispora lusitaniae, 48 h, read-out: MIC.
The mark [27] stands for this setting: Lichtheimia corymbifera, 48 h, read-out: MIC.
Where [28] appears, read: Lodderomyces parapsilosis, ATCC 22019, 24 h, read-out: MIC.
Setting [29] is: Lichtheimia corymbifera, 24 h, read-out: MIC.
The mark [30] stands for this setting: Clavispora lusitaniae, 24 h, read-out: MIC.
Where [31] appears, read: Candida albicans, ATCC 90028, 48 h, read-out: MIC.
The mark [32] stands for this setting: Pichia kudriavzevii, ATCC 6258, 48 h, read-out: MIC.
[33] abbreviates: Aspergillus fumigatus, 48 h, read-out: MIC.
Where [34] appears, read: Pichia kudriavzevii, ATCC 6258, 24 h, read-out: MIC.
Setting [35] is: Pichia kudriavzevii, 24 h, read-out: MIC.
Where [36] appears, read: Lodderomyces parapsilosis, ATCC 22019, 48 h, read-out: MIC.
The mark [37] stands for this setting: Candida albicans, ATCC 44859, 48 h, read-out: MIC.
[38] abbreviates: Pichia kudriavzevii, 48 h, read-out: MIC.
The mark [39] stands for this setting: Candida albicans, ATCC 44859, 24 h, read-out: MIC.

With `CC(=O)N1CCN(c2ccc(OCC3COC(Cn4ccnc4)(c4ccc(Cl)cc4Cl)O3)cc2)CC1` (stereo unspecified) [KETOCONAZOLE], the MIC with Candida albicans [1] (setting [25]) is < 0.056 µM; in the assay with Clavispora lusitaniae [2] (setting [26]) it was 0.11 µM (≈ 0.0585 µg/mL); in the assay on Lichtheimia corymbifera [3] (setting [27]), 31.2 µM (≈ 16.6 µg/mL); with Candida parapsilosis [4] (setting [28]), 0.11 µM (≈ 0.0585 µg/mL); with Lichtheimia corymbifera [5] (setting [29]) it was 31.2 µM (≈ 16.6 µg/mL); in the assay on Clavispora lusitaniae [6] (setting [30]), 0.056 µM (≈ 0.0298 µg/mL). For the same molecule, the MIC in the assay on Candida albicans [7] (setting [31]) is < 0.056 µM; in the assay with Pichia kudriavzevii [8] (setting [32]), 1.96 µM (≈ 1.04 µg/mL); in the assay on Aspergillus fumigatus [9] (setting [33]), 15.6 µM (≈ 8.31 µg/mL); in the assay with Pichia kudriavzevii [10] (setting [34]), 1.96 µM (≈ 1.04 µg/mL); with Pichia kudriavzevii [11] (setting [35]), 3.91 µM (≈ 2.08 µg/mL); in the assay with Candida parapsilosis [12] (setting [36]), 0.11 µM (≈ 0.0585 µg/mL). For the same molecule, the MIC in the assay on Candida albicans [13] (setting [37]) was 0.11 µM (≈ 0.0585 µg/mL); in the assay on Pichia kudriavzevii [14] (setting [38]), 3.91 µM (≈ 2.08 µg/mL); in the assay on Candida albicans [15] (setting [39]), 0.11 µM (≈ 0.0585 µg/mL).
`CC(C)(C)C(=O)OCC1C=C(c2ccc(Cl)c(Cl)c2)C(=O)O1` (stereo in doubt; (-)2c): the MIC in the assay on Candida albicans [1] (setting [25]) worked out at 3.91 µM (≈ 1.34 µg/mL); in the assay on Clavispora lusitaniae [2] (setting [26]) it was 7.81 µM (≈ 2.68 µg/mL); with Lichtheimia corymbifera [3] (setting [27]), 62.5 µM (≈ 21.5 µg/mL); in the assay with Candida parapsilosis [4] (setting [28]), 7.81 µM (≈ 2.68 µg/mL); against Lichtheimia corymbifera [5], 5.36 uM l-1; with Clavispora lusitaniae [6] (setting [30]) it was 3.91 µM (≈ 1.34 µg/mL). Moreover, the MIC with Candida albicans [7] (setting [31]) came to 7.81 µM (≈ 2.68 µg/mL); in the assay on Pichia kudriavzevii [8], 10.73 uM l-1; with Aspergillus fumigatus [9] (setting [33]) it was 7.81 µM (≈ 2.68 µg/mL); in the assay on Pichia kudriavzevii [10], 2.68 uM l-1; in the assay on Pichia kudriavzevii [11] (setting [35]) it was 7.81 µM (≈ 2.68 µg/mL); in the assay on Candida parapsilosis [12] (setting [36]), 15.6 µM (≈ 5.36 µg/mL). For the same molecule, the MIC against Candida tropicalis [16] worked out at 5.36 uM l-1; in the assay on Candida albicans [13] (setting [37]) it was 3.91 µM (≈ 1.34 µg/mL); against Pichia kudriavzevii [14] it was 5.36 uM l-1; in the assay with Candida albicans [15] (setting [39]) it was 1.95 µM (≈ 0.669 µg/mL).
For the molecule `CC(C)(C)C(=O)OCC1C=C(c2ccc(Cl)c(Cl)c2)C(=O)O1` (single isomer, unassigned; (+)), the MIC with Nakaseomyces glabratus [17] was found to be 1.34 uM l-1; in the assay on Candida albicans [1], 1.34 uM l-1; against Aspergillus fumigatus [18], 1.34 uM l-1; against Clavispora lusitaniae [2], 2.68 uM l-1; in the assay on Lichtheimia corymbifera [3], 10.73 uM l-1; against Nakaseomyces glabratus [19] it was 0.67 µM. The MIC with Candida parapsilosis [4] was 2.68 uM l-1; with Lichtheimia corymbifera [5], 10.73 uM l-1; in assay [20], 0.67 uM l-1; in [21] it was 0.34 µM (≈ 0.117 µg/mL); in the assay on Trichosporon beigelii [22] it was 5.36 uM l-1; in the assay with Clavispora lusitaniae [6], 1.34 uM l-1. The MIC against Candida albicans [7] is 2.68 µM (≈ 0.92 µg/mL); against Aspergillus fumigatus [9], 2.68 uM l-1; in the assay on Pichia kudriavzevii [10], 5.36 uM l-1; in the assay with Candida tropicalis [23], 5.36 uM l-1; against Pichia kudriavzevii [11] it was 5.36 uM l-1; in the assay on Candida parapsilosis [12], 5.36 uM l-1. In addition, the MIC in the assay with Trichosporon beigelii [24] was found to be 2.68 uM l-1; against Candida tropicalis [16], 10.73 uM l-1; in the assay with Candida albicans [13], 1.34 uM l-1; in the assay on Pichia kudriavzevii [14], 10.73 uM l-1; in the assay on Candida albicans [15] it was 0.67 µM (≈ 0.23 µg/mL).
Consider `C[C@@H]1[C@H](O)[C@@H](C)/C=C/C=C/C=C/C=C/C=C/C=C/C=C/[C@H](O[C@@H]2O[C@H](C)[C@@H](O)[C@H](N)[C@@H]2O)C[C@@H]2O[C@](O)(C[C@@H](O)C[C@@H](O)[C@H](O)CC[C@@H](O)C[C@@H](O)CC(=O)O[C@H]1C)C[C@H](O)[C@H]2C(=O)O` [AMPHOTERICIN B], for which the MIC was found to be 2 µg/mL (≈ 2.16 µM) with Nakaseomyces glabratus [17]; 2.16 µM (≈ 2 µg/mL) with Candida albicans [1] (setting [25]); 2.16 µM (≈ 2 µg/mL) in the assay on Clavispora lusitaniae [2] (setting [26]); 2.16 µM (≈ 2 µg/mL) in the assay on Lichtheimia corymbifera [3] (setting [27]); 2 µg/mL against Nakaseomyces glabratus [19]; 2.16 µM (≈ 2 µg/mL) with Candida parapsilosis [4] (setting [28]). Besides, the MIC worked out at 2.16 µM (≈ 2 µg/mL) with Lichtheimia corymbifera [5] (setting [29]); 2.16 µM (≈ 2 µg/mL) with Clavispora lusitaniae [6] (setting [30]); 2.16 µM (≈ 2 µg/mL) with Candida albicans [7] (setting [31]); 4.33 µM (≈ 4 µg/mL) in the assay on Pichia kudriavzevii [8] (setting [32]); 0.54 µM (≈ 0.499 µg/mL) in the assay with Aspergillus fumigatus [9] (setting [33]); 2.16 µM (≈ 2 µg/mL) in the assay with Pichia kudriavzevii [10] (setting [34]). Further, the MIC was found to be 2.16 µM (≈ 2 µg/mL) with Pichia kudriavzevii [11] (setting [35]); 2.16 µM (≈ 2 µg/mL) with Candida parapsilosis [12] (setting [36]); 1.08 µM (≈ 0.998 µg/mL) in the assay with Candida albicans [13] (setting [37]); 4.33 µM (≈ 4 µg/mL) in the assay with Pichia kudriavzevii [14] (setting [38]); 1.08 µM (≈ 0.998 µg/mL) in the assay on Candida albicans [15] (setting [39]).
